# Calls of active or inactive are those of the source.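 How the source made its calls, unless noted: active means duplicate-averaged activation above buffer control mean plus 5 SD of those controls; inactive means the rest.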
# Test system: not listed separately
# Assay: nonspecific flux increase, KCNQ1-free cells – parental CHO cells, counter-screen for KCNQ1 potentiator project (AID 493006);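 on activation: fluorescence ratio of max minus min over baseline after K+ and Tl+ depolarization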
# Conditions: parental CHO-K1 cells, FluxOR thallium flux, at 10 µM; stronger effect = higher value
# How it was run: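 Material: parental CHO-K1 cells, FluxOR dye-loaded; Also added: Potassium/thallium depolarization pulse; Schedule: overnight 37 °C plating, 90 min dye, 20 min dark compound; Signal: kinetic FluxOR fluorescence, 10 s baseline, 110 s after stimulus.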
SMILES,outcome,activation
Cn1c(=O)n(CCc2ccccc2)c2ccccc21,inactive,–
Cc1ccnc(NS(=O)(=O)c2ccc(NC(=O)C34CC5CC(CC(C5)C3)C4)cc2)n1,inactive,–
O=C1c2ccccc2C2(c3cc(C(F)(F)F)cc(C(F)(F)F)c3)NCCN12 (stereo not given),inactive,–
CCN(CC)c1ccc(NC(=S)NC(=O)c2ccco2)cc1,–,263% (active)
CCCCOc1ccc(C(=O)Oc2ccc(C)nc2)cc1,inactive,–
O=C(CNCC1CCCCC1)Nc1ccc(OC(F)(F)F)cc1,inactive,–
CC(C)(C)c1cc(-c2csc(Nc3ccccc3)[n+]2Cc2ccc(C(=O)O)cc2)cc(C(C)(C)C)c1O,–,327% (active)
Nc1nc(NCc2ccco2)nc(NC2CCCCC2)c1[N+](=O)[O-],inactive,–
Cc1ccc(CSc2nc3ccccc3c(=O)n2CCCC(=O)NCc2ccco2)cc1,inactive,–
O=C(NCc1ccco1)C1CC(c2ccc(Cl)cc2)=NO1 (stereo not given),inactive,–
O=C(Nc1cccc(NC(=O)c2c(F)cccc2F)n1)c1c(F)cccc1F,inactive,–
CCC(=O)Nc1cc(-c2nn3c(C)nnc3s2)ccc1C,inactive,–
Cc1ccc(C)c(N(CC(=O)NC2CCCC2)C(=O)CCC(=O)Nc2nccs2)c1,inactive,–
C=CCOc1c(Br)cc(/C=N/Nc2ccc(C(=O)O)cc2)cc1OCC,inactive,–
COc1cccc(C(=O)COc2ccc(NC(=O)c3ccccc3)cc2)c1,inactive,–
COc1ccc(C(=O)CSc2nnc(CNC(=O)c3ccc(OC)cc3)n2C)cc1,inactive,–
CC1Cc2ccccc2N1C(=S)NC(=O)c1cccc(Br)c1 (stereo not given),–,726% (active)
Cc1cccc(/C=N/n2c(COc3ccccc3)n[nH]c2=S)c1,inactive,–
O=[N+]([O-])c1cc(CN2CCCC2)ccc1Sc1ccc(Cl)cc1,inactive,–
O=C(CN1C2=NCCCN2c2ccccc21)c1ccc2c(c1)OCO2,inactive,–

SMILES,outcome,activation
O=C(NC(=S)N1CCN(C/C=C/c2ccccc2)CC1)c1ccc(F)cc1,–,190% (active)
O=C(CCC(=O)c1ccc(F)cc1)Nc1cc(Cl)cc(Cl)c1,inactive,–
O=C(NC(=S)N1CCc2ccccc21)c1ccccc1Cl,–,443% (active)
CCOc1ccc(NC(=O)CN(C)C(=O)c2c(-c3c(F)cccc3Cl)noc2C)cc1OCC,inactive,–
COc1cccc2sc(NNC(=O)c3nc4ccccc4s3)nc12,–,300% (active)
CCOC(=O)C1CCCN(C(=O)C2CCN(S(=O)(=O)c3ccc4ccccc4c3)CC2)C1 (stereo not given),inactive,–
CCOC(=O)Cn1c(=N)n(CCOc2ccc(Br)cc2)c2ccccc21,inactive,–
C=CCN(CC=C)C(=S)NC(=O)c1ccc(OC)c(Br)c1,–,506% (active)
CC(=O)c1ccc(N2CCN(C(=O)c3ccc(NC(=O)C4CCCO4)cc3)CC2)cc1 (stereo not given),inactive,–
CCOc1ccc2nc(Nc3nc4ccc(NC(C)=O)cc4s3)sc2c1,inactive,–
COc1ccccc1NC(=O)Cn1cnc2c(oc3nc4c(cc32)CCCC4)c1=O,inactive,–
CC(=O)OC1OCCOC1NC(=S)Nc1ccc(C)cc1 (stereo not given),inactive,–
COc1ccc(-c2csc(NC(=S)NC(=O)c3ccco3)n2)cc1,–,264% (active)
O=c1[nH]c(=S)[nH]c2sc3c(c12)CCCCCC3,–,138% (active)
COC(=O)c1ccc(NC(=S)NC(=O)c2cc(-c3ccccc3)nc3ccccc23)cc1,–,174% (active)
C=CCn1c(SCc2ccc(C(=O)O)cc2)nc2sc(C)c(C)c2c1=O,–,216% (active)
CCOC(=O)c1c(-c2ccccc2)oc2ccc(O)c(CN3CCN(C)CC3)c12,inactive,–
Cc1noc(C)c1S(=O)(=O)Nc1ccc(C#N)cc1,inactive,–
CCC(C)n1c(=S)[nH]c2c(sc3ccc([N+](=O)[O-])cc32)c1=O (stereo not given),–,764% (active)
O=C(Nc1nnc(-c2ccc(F)cc2)o1)c1cc(Cl)sc1Cl,–,330% (active)

# Biological target: Potassium voltage-gated channel subfamily KQT member 1 (Homo sapiens) (UniProt P51787)
# Assay: enhancement of KCNQ1 channel thallium flux – FluxOR thallium flux, CHO cells, duplicates, confirmation (AID 493007;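 active means potentiation averaged over duplicate wells exceeding buffer-only control mean by more than 3 SD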;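 on outcome: cells depolarized by a potassium plus thallium sulfate stimulus after compound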)
# Conditions: KCNQ1 cell line, FluxOR thallium flux fluorescence, at 10 µM; stronger effect = higher value, % of reference activator effect, buffer zero
# How it was run: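 System: KCNQ1-expressing CHO cell line; technique: kinetic thallium influx fluorescence with FluxOR dye, 10 s baseline, 110 s post-stimulus; timing: dye 90 min then compound 20 min, both at room temperature; controls: buffer-only wells as 0% and R-L3 activator as 100%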
# Chain of Potassium voltage-gated channel subfamily KQT member 1 (Homo sapiens) (P51787 whole entry, looked up): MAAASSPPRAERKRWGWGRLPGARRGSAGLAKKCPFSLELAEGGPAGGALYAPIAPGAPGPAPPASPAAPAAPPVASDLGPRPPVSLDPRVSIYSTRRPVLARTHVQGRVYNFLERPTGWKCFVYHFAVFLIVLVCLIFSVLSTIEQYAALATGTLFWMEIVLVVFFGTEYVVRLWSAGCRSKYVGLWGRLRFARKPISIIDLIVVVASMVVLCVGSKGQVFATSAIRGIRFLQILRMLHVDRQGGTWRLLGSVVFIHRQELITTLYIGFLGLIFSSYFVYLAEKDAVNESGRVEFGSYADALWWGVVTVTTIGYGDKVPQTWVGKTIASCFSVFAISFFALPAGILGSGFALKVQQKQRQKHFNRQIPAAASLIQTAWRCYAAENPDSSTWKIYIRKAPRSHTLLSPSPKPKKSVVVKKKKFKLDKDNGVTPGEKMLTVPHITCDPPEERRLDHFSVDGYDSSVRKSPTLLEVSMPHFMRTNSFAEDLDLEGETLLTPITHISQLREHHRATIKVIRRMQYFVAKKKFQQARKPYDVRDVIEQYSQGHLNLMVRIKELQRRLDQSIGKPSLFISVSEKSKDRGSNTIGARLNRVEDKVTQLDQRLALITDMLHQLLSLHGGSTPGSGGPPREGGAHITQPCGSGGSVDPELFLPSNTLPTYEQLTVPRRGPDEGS
SMILES,outcome,potentiation
Cn1c(=O)n(CCc2ccccc2)c2ccccc21,inactive,–
Cc1ccnc(NS(=O)(=O)c2ccc(NC(=O)C34CC5CC(CC(C5)C3)C4)cc2)n1,inactive,–
O=C1c2ccccc2C2(c3cc(C(F)(F)F)cc(C(F)(F)F)c3)NCCN12 (stereo not given),inactive,–
CCN(CC)c1ccc(NC(=S)NC(=O)c2ccco2)cc1,–,104% (active)
CCCCOc1ccc(C(=O)Oc2ccc(C)nc2)cc1,inactive,–
O=C(CNCC1CCCCC1)Nc1ccc(OC(F)(F)F)cc1,inactive,–
CC(C)(C)c1cc(-c2csc(Nc3ccccc3)[n+]2Cc2ccc(C(=O)O)cc2)cc(C(C)(C)C)c1O,–,54.5% (active)
Nc1nc(NCc2ccco2)nc(NC2CCCCC2)c1[N+](=O)[O-],inactive,–
Cc1ccc(CSc2nc3ccccc3c(=O)n2CCCC(=O)NCc2ccco2)cc1,inactive,–
O=C(NCc1ccco1)C1CC(c2ccc(Cl)cc2)=NO1 (stereo not given),inactive,–
O=C(Nc1cccc(NC(=O)c2c(F)cccc2F)n1)c1c(F)cccc1F,inactive,–
CCC(=O)Nc1cc(-c2nn3c(C)nnc3s2)ccc1C,inactive,–
Cc1ccc(C)c(N(CC(=O)NC2CCCC2)C(=O)CCC(=O)Nc2nccs2)c1,inactive,–
C=CCOc1c(Br)cc(/C=N/Nc2ccc(C(=O)O)cc2)cc1OCC,inactive,–
COc1cccc(C(=O)COc2ccc(NC(=O)c3ccccc3)cc2)c1,inactive,–
COc1ccc(C(=O)CSc2nnc(CNC(=O)c3ccc(OC)cc3)n2C)cc1,–,21% (active)
CC1Cc2ccccc2N1C(=S)NC(=O)c1cccc(Br)c1 (stereo not given),–,224% (active)
Cc1cccc(/C=N/n2c(COc3ccccc3)n[nH]c2=S)c1,–,60.5% (active)
O=[N+]([O-])c1cc(CN2CCCC2)ccc1Sc1ccc(Cl)cc1,inactive,–
O=C(CN1C2=NCCCN2c2ccccc21)c1ccc2c(c1)OCO2,inactive,–

SMILES,outcome,potentiation
O=C(NC(=S)N1CCN(C/C=C/c2ccccc2)CC1)c1ccc(F)cc1,–,74% (active)
O=C(CCC(=O)c1ccc(F)cc1)Nc1cc(Cl)cc(Cl)c1,inactive,–
O=C(NC(=S)N1CCc2ccccc21)c1ccccc1Cl,–,130% (active)
CCOc1ccc(NC(=O)CN(C)C(=O)c2c(-c3c(F)cccc3Cl)noc2C)cc1OCC,inactive,–
COc1cccc2sc(NNC(=O)c3nc4ccccc4s3)nc12,–,191% (active)
CCOC(=O)C1CCCN(C(=O)C2CCN(S(=O)(=O)c3ccc4ccccc4c3)CC2)C1 (stereo not given),inactive,–
CCOC(=O)Cn1c(=N)n(CCOc2ccc(Br)cc2)c2ccccc21,inactive,–
C=CCN(CC=C)C(=S)NC(=O)c1ccc(OC)c(Br)c1,–,199% (active)
CC(=O)c1ccc(N2CCN(C(=O)c3ccc(NC(=O)C4CCCO4)cc3)CC2)cc1 (stereo not given),inactive,–
CCOc1ccc2nc(Nc3nc4ccc(NC(C)=O)cc4s3)sc2c1,inactive,–
COc1ccccc1NC(=O)Cn1cnc2c(oc3nc4c(cc32)CCCC4)c1=O,inactive,–
CC(=O)OC1OCCOC1NC(=S)Nc1ccc(C)cc1 (stereo not given),inactive,–
COc1ccc(-c2csc(NC(=S)NC(=O)c3ccco3)n2)cc1,–,80.5% (active)
O=c1[nH]c(=S)[nH]c2sc3c(c12)CCCCCC3,inactive,–
COC(=O)c1ccc(NC(=S)NC(=O)c2cc(-c3ccccc3)nc3ccccc23)cc1,–,37% (active)
C=CCn1c(SCc2ccc(C(=O)O)cc2)nc2sc(C)c(C)c2c1=O,–,72.5% (active)
CCOC(=O)c1c(-c2ccccc2)oc2ccc(O)c(CN3CCN(C)CC3)c12,inactive,–
Cc1noc(C)c1S(=O)(=O)Nc1ccc(C#N)cc1,inactive,–
CCC(C)n1c(=S)[nH]c2c(sc3ccc([N+](=O)[O-])cc32)c1=O (stereo not given),–,342% (active)
O=C(Nc1nnc(-c2ccc(F)cc2)o1)c1cc(Cl)sc1Cl,–,118% (active)

# From PubChem BioAssay
